Results on 1 molecule are retold here after ChEMBL document CHEMBL2176995, “An oral sphingosine 1-phosphate receptor 1 (S1P(1)) antagonist prodrug with efficacy in vivo: discovery, synthesis, and evaluation” (J Med Chem, 2012).

The source made the active and inactive calls. The rule behind the calls is not given here.

A short description of data set [1]: Stability in pH 7.4 buffer assessed as compound hydrolysis measured after 18 hrs by UPLC. The format is physicochemical. The following applies: read-out: Drug degradation. An outline of the steps: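 The ester was incubated in buffer at pH 7.4 or pH 10. Remaining ester and the hydrolysed carboxylic acid were followed over time by UPLC, at time points out to 82 h.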

For data set [2], the system named is Rattus norvegicus. Put plainly: Toxicity in stringent Dark Agouti to Lewis rat heterotopic vascular heart allotransplantation model assessed as change in body weight at 30 mg/kg, po bid coadministered with 10 mg/kg, bid sotrastaurin. The class given is organism-based. The following applies: in vivo. An outline of the steps: (§1)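 DA donor hearts were grafted into Lewis recipients. Treatment started 3 days before transplantation: prodrug 30 mg/kg po b.i.d. (PEG200/water, pH 5) alone or with sotrastaurin 10 mg/kg po b.i.d. or everolimus 0.3 mg/kg po q.d. Grafts were followed to rejection or up to 50 days. Allografts were formalin-fixed, cut at 3 μm, stained with H&E and trichrome, and scored for rejection. Lymphocytes were counted weekly before dosing, and body weight was monitored.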

The test system of data set [3] is Rattus norvegicus. In words: Reduction in peripheral blood lymphocytes in Lewis rat assessed as remaining circulating lymphocytes level at 30 mg/kg, po administered as single dose measured 14 hrs post dose by automated hematology analyzer. The format is functional. An outline of the steps:
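Male Lewis rats receive a single oral dose of compound or vehicle, freshly made in 30% PEG200/buffer. Blood (<200 μL) is drawn by sublingual puncture under isoflurane 5% v/v at baseline and later time points. Lymphocytes are counted on an automated hematology analyzer, and each animal's change is expressed as percent of its own pre-treatment baseline.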

The subject of data set [4] is Rattus norvegicus. In words: Increase in allograft survival in stringent Dark Agouti to Lewis rat heterotopic vascular heart allotransplantation model assessed as improvement in histological changes at 30 mg/kg, po bid coadministered with 0.3 mg/kg, qd everolimus by hematoxylin and eosin staining. The class given is functional, organism-based. An outline of the steps: as §1

Data set [5] relates to Rattus norvegicus. Put plainly: Toxicity in stringent Dark Agouti to Lewis rat heterotopic vascular heart allotransplantation model assessed as compound tolerance at 30 mg/kg, po bid coadministered with 0.3 mg/kg, qd everolimus. The following applies: in vivo. The class given is organism-based. The procedure, abridged: as §1
A short description of data set [6]: Drug level in Lewis rat blood at 30 mg/kg, po administered as single dose measured 24 hrs post dose. The following applies: read-out: Drug uptake.
Data set [7] concerns Rattus norvegicus. In words: Toxicity in stringent Dark Agouti to Lewis rat heterotopic vascular heart allotransplantation model assessed as incidence of histopathological changes at 30 mg/kg, po bid coadministered with 0.3 mg/kg, qd everolimus by hematoxylin and eosin staining. The following applies: in vivo. The format is organism-based. An outline of the steps:
as §1

The subject of a further data set is Blood. Put plainly: Drug level in Lewis rat blood assessed as level of (S)-2-{[3'-(4-Chloro-2,5-dimethylphenylsulfonylamino)-3,5-dimethylbiphenyl-4-carbonyl]methylamino}-4-dimethylaminobutyric Acid Hydrochloride at 30 mg/kg, po administered as single dose measured 24 hrs post dose. The following applies: in vivo.
Data set [8] relates to Rattus norvegicus. In words: Increase in allograft survival in stringent Dark Agouti to Lewis rat heterotopic vascular heart allotransplantation model assessed as allograft mean survival time at 30 mg/kg, po bid coadministered with 10 mg/kg, bid sotrastaurin (reference value: 6 days). The format is functional. The procedure, abridged:
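This was a DA-to-Lewis heart allograft model with co-treatment from 3 days before transplantation. The prodrug was given po b.i.d. in PEG200/water at pH 5, plus the PKC inhibitor po b.i.d. in D-glucose/PEG400/water/HCl. Lymphocytes were counted weekly before dosing, and blood levels of both drugs were determined. Survival was followed up to 50 days, as median days, with H&E and trichrome histology.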

For the molecule `COC(=O)[C@H](CCN(C)C)N(C)C(=O)c1c(C)cc(-c2cccc(NS(=O)(=O)c3cc(C)c(Cl)cc3C)c2)cc1C`, in data set [1], the degraded at 18 h is 48%. Moreover, the Activity entry in the data set with Rattus norvegicus [2] is “Non-toxic”; in the data set on Rattus norvegicus [3], 21%; in the data set on Rattus norvegicus [5], “Non-toxic”; with Rattus norvegicus [7] it was “Non-toxic”. The outcome with Rattus norvegicus [4] was Active. Moreover, the concentration at 24 h in data set [6] is 50 ng/mL. The Drug uptake in the data set with Blood is 5 ng/mL. Further, the MST with Rattus norvegicus [8] was greater than 50 days.
